CRFBP-R2 block: blocks CRF-induced signaling of the CRF-BP/CRF-R2 complex; 350,000 compounds, 0.59% hits; AID 588475; inhibition, % at 11.8 µM; HEK293 CRF-R2/CRF-BP, CRF-induced calcium fluorescence;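 active means inhibition of the ligand-induced calcium signal above about 50% at the single tested concentration, limit read from the data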
TAAR1 agonist: agonists of human TAAR1; 360,000 compounds, 0.99% hits; Q96RJ0; CHO RD-HGA16 TAAR1, Fluo-8 calcium fluorescence; vehicle wells 0%, saturating PEA agonist 100%; activation, % at 3 µM;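 active means activation above the mean activation of all test compounds in the run plus 3 SD, cut at about 38% in these data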
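Benchmarks: low control DMSO, high control PEA (EC100); System: CHO RD-HGA16 cells carrying human TAAR1 plus Gα16; Detection: Fluo-8 fluorescence, 5 s baseline then 140 s kinetic read; Schedule: 17-24 h plating, Fluo-8 75 min 37 °C, 30 min RT; Read-out basis: % activation from peak over basal fluorescence ratio, DMSO-to-PEA scaled.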
TMEM16A inh: blocks the mouse calcium-activated chloride channel TMEM16A. 310,000 compounds, 1.2% hits. normalized B-score (activity score, 25-100; higher = stronger inhibition) at 10 µM. HEK293 TMEM16A/YFP iodide influx fluorescence, ionomycin;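 active means ratio plate-corrected score three or more library SD toward inhibition, starting fluorescence score within five deviations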;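 further: score derived from kinetic fluorescence span divided by baseline fluorescence per well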
Target sequence (Q8BHY3 whole entry, looked up): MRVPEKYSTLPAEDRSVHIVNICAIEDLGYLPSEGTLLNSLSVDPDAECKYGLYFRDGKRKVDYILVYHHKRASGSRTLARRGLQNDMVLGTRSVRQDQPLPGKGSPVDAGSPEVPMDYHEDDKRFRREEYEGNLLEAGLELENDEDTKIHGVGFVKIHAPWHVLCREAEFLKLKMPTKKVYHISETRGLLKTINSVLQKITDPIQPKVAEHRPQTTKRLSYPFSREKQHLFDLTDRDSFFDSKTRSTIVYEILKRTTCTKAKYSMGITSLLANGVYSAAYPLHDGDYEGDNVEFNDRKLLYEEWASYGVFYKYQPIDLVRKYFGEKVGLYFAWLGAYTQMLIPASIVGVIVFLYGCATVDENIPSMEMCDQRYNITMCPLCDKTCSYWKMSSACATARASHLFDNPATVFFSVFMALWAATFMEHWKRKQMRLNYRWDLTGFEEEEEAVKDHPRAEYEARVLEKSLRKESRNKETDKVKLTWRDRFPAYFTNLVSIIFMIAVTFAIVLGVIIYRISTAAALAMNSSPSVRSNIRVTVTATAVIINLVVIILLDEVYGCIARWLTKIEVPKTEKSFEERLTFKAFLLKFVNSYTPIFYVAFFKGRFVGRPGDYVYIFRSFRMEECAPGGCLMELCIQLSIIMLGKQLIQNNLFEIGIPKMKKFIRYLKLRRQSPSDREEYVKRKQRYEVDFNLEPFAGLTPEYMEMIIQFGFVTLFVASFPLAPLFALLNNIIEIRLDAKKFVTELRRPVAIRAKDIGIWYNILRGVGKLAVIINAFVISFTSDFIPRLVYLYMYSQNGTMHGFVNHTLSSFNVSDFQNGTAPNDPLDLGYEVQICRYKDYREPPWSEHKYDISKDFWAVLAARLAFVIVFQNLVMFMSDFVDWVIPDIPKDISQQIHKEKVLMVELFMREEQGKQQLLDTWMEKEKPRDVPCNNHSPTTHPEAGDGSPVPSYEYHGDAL
TAAR1 antagonist: antagonists of human TAAR1; CHO RD-HGA16 TAAR1, Fluo-8 calcium fluorescence, antagonist; inhibition, % at 3 µM; 360,000 compounds, 1.5% hits;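 active means inhibition above a per-plate cutoff, the mean inhibition of test compounds on that plate plus 3 SD, cut at about 49% in these data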;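 further: 0% = DMSO plus EC80 beta-PEA response and 100% = DMSO alone without agonist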
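Test system – hTAAR1-expressing CHO RD-HGA16 cells, Gα16-coupled · Also added – β-PEA at EC80 concentration, post-compound challenge · Compound – 3 µM, single point · Incubation – dye loading 75 min at 37 °C, then 30 min room temperature · Measured by – Fluo-8 intracellular calcium dye fluorescence, real-time kinetic reads · Benchmarks – vehicle and agonist controls · Replicates – singlicate, one well per test compound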
ANO1 activ: activates or potentiates the mouse TMEM16A chloride channel | 340,000 compounds, 0.3% hits | AID 623877 | Q8BHY3 | HEK293 TMEM16A/YFP-H148Q/I152L, iodide quench fluorescence; stronger effect = lower value | B-score at 10 µM;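 active means fluorescence-ratio B-score plate-corrected deviation score at least 3 library SD below zero, with starting fluorescence score within 5 deviations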;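 further: channel opened by trigger with iodide after compound preincubation; score built on the fluorescence ratio of max minus min over baseline; more negative score means more quench and so TMEM16A activation or potentiation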
CRFBP-R2 agonist: agonists of human CRF-binding protein/CRF-R2 receptor complex. HEK293 CRF-R2/CRF-BP, calcium dye fluorescence (FLIPR); percent of saturating CRF peptide response. activation, % at 13.2 µM. 350,000 compounds, 0.46% hits;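 active means activation of at least 50%, plus an integration ratio under a set limit after plate pattern correction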;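 further: plate controls were neutral control wells without compound for no effect and CRF at EC100 for full effect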
TAAR1 ag confirm: confirmation of human TAAR1 agonists; 2,400 compounds, 82% hits; shares compounds with TAAR1 agonist; activation, % at 3 µM; CHO RD-HGA16 TAAR1, Fluo-8 calcium fluorescence; scaled: DMSO 0%, maximal phenethylamine 100%;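 active means activation above a cutoff set at the run's mean compound activation plus 3 SD, cut at about 39% in these data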
Ga16 ag counter: nonselective agonist in parental cells, TAAR1 agonist counter-screen | CHO-Ga16 parental, Fluo-8 calcium fluorescence; normalized to maximal ATP response, DMSO zero | shares compounds with TAAR1 agonist | 2,400 compounds, 50% hits | activation, % at 3 µM;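 active means activation above the run cutoff, the mean activation over all tested wells plus 3 SD, cut at about 12% in these data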;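 further: 0% = DMSO wells and 100% = maximal ATP response on the peak over basal ratio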
TAAR1 desens: counter-screen for human TAAR1 agonists: agonists that desensitize TAAR1; shares compounds with TAAR1 agonist; CHO RD-HGA16 hTAAR1, Fluo-8 calcium, beta-PEA response inhibition; inhibition, % at 3 µM; 2,400 compounds, 46% hits; AID 651951;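 active means inhibition above the run cutoff, the mean inhibition of all test compounds plus 3 SD, cut at about 49% in these data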;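 further: beta-PEA stimulus applied at its EC80; loss of beta-PEA calcium signal after compound pretreatment read as receptor desensitization; 0% = DMSO with beta-PEA at EC80 and 100% = DMSO alone without agonist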
Ga16 nonsel ant: nonselective Ga16 antagonism, counter-screen; shares compounds with TAAR1 agonist; CHO-Ga16 ATP-induced calcium, Fluo-8 fluorescence; inhibition, % at 3 µM; 2,400 compounds, 39% hits;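 active means inhibition above the plate's mean compound inhibition plus 3 SD, computed per plate, cut at about 22% in these data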;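 further: 0% = EC80 ATP with DMSO and 100% = DMSO wells without ATP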
Numbers without * were called inactive; i = inactive; . = no result given. Shown are actives, neighbours in structure and some others; about 3.9% of the full set was active somewhere.

SMILES	CRFBP-R2 block	TAAR1 agonist	TMEM16A inh	TAAR1 antagonist	ANO1 activ	CRFBP-R2 agonist	TAAR1 ag confirm	Ga16 ag counter	TAAR1 desens	Ga16 nonsel ant
O=C(/C=C/[C@H]1O[C@@H](n2cnc3c(NC(=O)c4ccccc4)ncnc32)[C@H](O)[C@@H]1O)NCc1ccco1	.	2.2	.	5.4	.	.	.	.	.	.
CCOC(=O)C(=O)NN=C(c1ccccc1)c1ccccc1	-5.1	0.5	i	-29.8	i	-0.7	.	.	.	.
CC(C)C[C@H]1CN=C(Nc2ccccc2)N1CC1CCCCCC1	-3.9	48.9*	i	10.9	i	5.7	28.8	16.0*	19.3	22.1*
Cc1cc(=O)[nH]c(SCC(=O)N2CCCC(C)C2)n1 (stereo unspecified)	-1.6	75.4*	i	-10.1	i	0.9	38.7*	0.9	-8.1	2.3
COC(=O)c1sc(NC(=S)NC(=O)c2ccccc2C)nc1C	3.0	43.1*	i	28.9	i	55.7*	82.7*	54.0*	61.2*	33.8*
CC(=O)OCC(=O)C1(O)CCC2C3CC(C)C4=CC(=O)C=CC4(C)C3=CCC21C (stereo unspecified)	-12.1	-0.1	.	-1.9	i	4.0	.	.	.	.
Cc1ccc(S(=O)(=O)NCC(C)NC(=O)CN2CCOCC2)cc1 (stereo unspecified)	8.4	-1.4	i	12.6	i	-1.1	.	.	.	.
c1ccc2c(CC3=NCCN3)cccc2c1	-16.8	96.8*	i	74.4*	i	1.1	95.3*	9.7	90.4*	-1.3
C=CCNc1nc(C(F)(F)F)nc2c1nnn2Cc1ccccc1Cl	-7.1	49.9*	i	16.1	i	2.2	54.2*	35.2*	8.7	3.6
CCOC(=O)c1ccc(NC(=O)N2CCc3ccccc3C2)cc1	-7.8	63.4*	i	9.1	i	-1.1	47.8*	12.4*	49.0*	24.4*
C=CCN1C=C/C(=C\C=C(C#N)C#N)c2ccccc21	1.4	66.0*	i	28.8	i	-1.7	74.5*	8.4	66.0*	26.1*
COCC(=O)Nc1cc(Cl)ccc1C	-11.8	0.3	i	-0.2	i	0.2	.	.	.	.
Oc1ccc(C[C@H]2CNC(=S)N2CC2CCCN2C[C@H](Cc2ccc(O)cc2)N2C[C@H](Cc3ccccc3)N(CCc3ccccc3)C2=S)cc1 (stereo partly specified)	0.0	0.4	.	-20.6	.	0.8	.	.	.	.
CCOCc1nnc(NC(=O)C2c3ccccc3Oc3ccccc32)s1	-159.5	77.0*	i	22.6	i	31.1	91.1*	54.2*	49.2*	37.1*
O=C(CSc1nc(-c2ccccc2)cs1)NCCCN1CCCC1=O	-3.4	4.1	.	-13.3	i	-1.4	.	.	.	.
COc1ccc(OCC(=O)NNC(=S)NC(=O)c2ccc(Br)o2)cc1	-28.5	55.3*	i	13.8	i	8.5	34.1	17.6*	24.2	20.6
O=C(NCCc1ccccc1)C(=O)NCC1OCCN1S(=O)(=O)c1ccccc1 (stereo unspecified)	3.0	80.1*	i	30.0	i	0.7	78.2*	0.5	63.5*	5.5
CCc1c(Cc2ccccc2)ncn1CCc1ccccc1OC	.	51.8*	.	-0.8	.	.	74.8*	2.0	21.0	10.4
CCCCCCCCN1C(=O)[C@H](CC(=O)NCCc2ccccc2OC)C[C@@]2(C(=O)OCC)CCC=C12	.	58.6*	.	19.0	.	.	79.5*	-1.3	47.8	1.7
CC(=O)NC(=S)NNC(=O)CCc1ccccc1	-21.2	2.7	i	-10.8	i	29.5	.	.	.	.
Cc1ccc(C(=O)N2CCN(c3ccc(C(F)(F)F)cn3)CC2)cc1	11.6	-1.0	i	9.8	i	0.8	.	.	.	.
CC(C)N(C)CCOC(=O)/C=C/c1ccccc1	-16.2	72.6*	i	54.2*	i	3.8	2.6	0.1	11.2	-0.2
C=CCOC(=O)C1=C(C)NC(SCC(N)=O)=C(C#N)C1c1ccc(C)cc1 (stereo unspecified)	13.0	1.5	i	-41.3	i	-0.5	.	.	.	.
CC(=NCCc1ccccc1)C1=C(O)CSC1=O	-4.2	93.0*	i	74.7*	i	4.6	84.0*	-0.1	56.5*	5.8
CCOC(=O)c1ccc(N2CN(CCc3ccccc3)CNC2=S)cc1	0.1	.	i	.	i	-0.9	.	5.2	.	2.6
SMILES	CRFBP-R2 block	TAAR1 agonist	TMEM16A inh	TAAR1 antagonist	ANO1 activ	CRFBP-R2 agonist	TAAR1 ag confirm	Ga16 ag counter	TAAR1 desens	Ga16 nonsel ant
CN(C1CCCCC1)S(=O)(=O)c1ccc(C(=O)Nc2sc3c(c2C(N)=O)CC(C)(C)NC3(C)C)cc1	-6.9	84.6*	i	38.9	i	1.9	58.3*	38.7*	28.1	34.8*
COc1ccc(Cl)cc1NC(=O)COC(=O)C1=NNC(=O)CC1	13.9	2.1	.	-1.4	i	-1.5	.	.	.	.
CC(=O)c1sc2nc(-c3cccs3)cc(C(F)(F)F)c2c1N	-53.7	72.1*	i	64.1*	i	113.2*	64.9*	83.9*	63.9*	69.8*
CC(=O)c1c(C)[nH]c(C(=O)NCCc2cccc(C)c2)c1C	-6.3	51.7*	i	-4.5	.	-3.2	26.5	6.8	13.2	18.7
OC(c1ccccc1)c1nc(/C=C/c2ccccc2)cs1 (stereo unspecified)	.	-0.2	.	0.9	.	.	.	.	.	.
O=C(O)c1ccc(-n2cc(C(=O)c3ccccc3O)cn2)cc1	-30.1	65.5*	i	13.9	i	4.3	18.6	9.3	13.3	14.4
COc1ccc(Nc2cc(C)c3c(O)cccc3n2)cc1	-5.1	.	i	.	i	2.8	.	6.1	.	13.2
CC1CCCCC1NC(=O)CCS(=O)(=O)c1cc2c(cc1Cl)NC(=O)CO2 (stereo unspecified)	-13.9	4.0	i	-19.7	i	-1.3	.	.	.	.
CCC(=O)OCc1c(C(F)(F)F)nn(C)c1Sc1ccc(Cl)cc1	6.4	5.6	i	3.0	i	-0.9	.	.	.	.
O=C(CCN1CCC(c2ccccc2)C1)c1cccs1 (stereo unspecified)	-22.5	100.1*	i	91.9*	i	-2.3	100.1*	7.9	94.8*	5.8

Screens: PubChem, several laboratories
